These results are taken from ChEMBL document CHEMBL1126131, “6-Alkyl-12-formylindolo[2,1-a]isoquinolines. Syntheses, estrogen receptor binding affinities, and stereospecific cytostatic activity” (1992).

Structures are written as SMILES.

The target of assay [1] is Estrogen receptor (Bos taurus) (UniProt Q9XSB5+P49884). The assay is described as follows: Relative binding affinity for calf uterine estrogen receptor compared to 17-beta-estradiol (E2). Format: protein assay. Summed up: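 Competitive binding in calf uterine cytosol (final protein 3 mg/mL) in Tris-EDTA-NaN3 buffer, pH 7.5. 5 nM [3H]17β-estradiol plus competitor at 10^-9 to 10^-5 M, 18 h at 4 °C. Free ligand removed with dextran-coated charcoal (90 min, 4 °C). Nonspecific binding from 4 μM estradiol. RBA = ratio of estradiol to test molar concentrations giving 50% displacement × 100.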

Assay [2] has as its system MDA-MB-231. The assay is described as follows: Inhibition of hormone-independent MDA-MB 231 mammary tumor cell proliferation at 1*10e-5 M. Format: functional, Homo sapiens. The method in brief:
(§1)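 MDA-MB 231 cells were grown in McCoy 5a medium with 10% NCS and were pre-grown 3 d in microplates before drug medium was added (controls 0.1% DMF). After 2 days of incubation, wells were fixed with 1% glutaraldehyde, stained with 0.02% crystal violet, and read by optical density. T/C (%) was corrected for initial density (vinblastine 10^-7 M). 16 replicates ± SD.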

Assay [3] relates to MDA-MB-231. The assay is described as follows: Inhibition of hormone-independent MDA-MB 231 mammary tumor cell proliferation at 1*10e-6 M. Format: functional, Homo sapiens. Summed up:
as §1

The subject of assay [4] is MDA-MB-231. The assay is described as follows: Inhibition of hormone-independent MDA-MB 231 mammary tumor cell proliferation at 1*10e-7 M. Format: functional, Homo sapiens. Summed up: as §1
Assay [5] concerns MDA-MB-231. The assay is described as follows: Inhibition of hormone-independent MDA-MB 231 mammary tumor cell proliferation at 5*10e-6 M. Format: functional, Homo sapiens. Summed up: as §1
The subject of assay [6] is MCF7. The assay is described as follows: Inhibition of hormone-sensitive MCF-7 mammary tumor cell proliferation at 1*10e-5 M. Format: functional, Homo sapiens. Summed up: (§2)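 MCF-7 cells were grown in modified improved MEM with 10% newborn calf serum at 37 °C and 5% CO2, plated in 96-well plates for 3 d, then given drug medium (controls 0.1% DMF). After 3 days, cells were glutaraldehyde-fixed and crystal violet-stained; T/C = test/control optical density, corrected for initial density (vinblastine 10^-7 M). 16 replicates ± SD.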

For assay [7], the system named is MCF7. The assay is described as follows: Inhibition of hormone-sensitive MCF-7 mammary tumor cell proliferation at 1*10e-6 M. Format: functional, Homo sapiens. Summed up:
as §2

Assay [8] relates to MCF7. The assay is described as follows: Inhibition of hormone-sensitive MCF-7 mammary tumor cell proliferation at 1*10e-7 M. Format: functional, Homo sapiens. Summed up:
as §2

The subject of assay [9] is MCF7. The assay is described as follows: Inhibition of hormone-sensitive MCF-7 mammary tumor cell proliferation at 5*10e-6 M. Format: functional, Homo sapiens. Summed up: as §2
Assay [10] deals with T1, Estrogen receptor (Mus musculus) (UniProt O08537+P19785). The assay is described as follows: Percent inhibition of estrone-stimulated uterotrophic effect in mice at 250 ug dose. Format: functional. Summed up: (§3)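 Antiuterotrophic test in immature female NMRI mice (20 days old). Estrone 0.4 μg was co-injected with the compound in olive oil, sc daily for three days. Uterine dry weight per body weight was read 24 h after the last dose. Inhibition (%) = 100 − [(W_S,T − W_V)/(W_S − W_V) × 100], where W_V is the vehicle control.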
T1 sequence (O08537 whole entry, looked up): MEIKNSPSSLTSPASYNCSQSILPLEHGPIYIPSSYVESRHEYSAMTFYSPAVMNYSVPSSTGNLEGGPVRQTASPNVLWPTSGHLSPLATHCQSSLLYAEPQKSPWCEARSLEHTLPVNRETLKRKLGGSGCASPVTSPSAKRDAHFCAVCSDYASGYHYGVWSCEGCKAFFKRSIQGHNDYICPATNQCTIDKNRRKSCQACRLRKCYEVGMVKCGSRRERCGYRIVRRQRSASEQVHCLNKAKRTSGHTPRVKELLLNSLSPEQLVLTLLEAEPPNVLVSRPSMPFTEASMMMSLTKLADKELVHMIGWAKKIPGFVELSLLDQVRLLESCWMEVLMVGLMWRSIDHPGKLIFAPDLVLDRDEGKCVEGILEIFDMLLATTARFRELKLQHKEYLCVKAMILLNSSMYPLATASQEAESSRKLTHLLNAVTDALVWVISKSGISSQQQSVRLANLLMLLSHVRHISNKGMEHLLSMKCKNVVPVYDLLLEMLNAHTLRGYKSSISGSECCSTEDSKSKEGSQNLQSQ
T1 sequence (P19785 whole entry, looked up): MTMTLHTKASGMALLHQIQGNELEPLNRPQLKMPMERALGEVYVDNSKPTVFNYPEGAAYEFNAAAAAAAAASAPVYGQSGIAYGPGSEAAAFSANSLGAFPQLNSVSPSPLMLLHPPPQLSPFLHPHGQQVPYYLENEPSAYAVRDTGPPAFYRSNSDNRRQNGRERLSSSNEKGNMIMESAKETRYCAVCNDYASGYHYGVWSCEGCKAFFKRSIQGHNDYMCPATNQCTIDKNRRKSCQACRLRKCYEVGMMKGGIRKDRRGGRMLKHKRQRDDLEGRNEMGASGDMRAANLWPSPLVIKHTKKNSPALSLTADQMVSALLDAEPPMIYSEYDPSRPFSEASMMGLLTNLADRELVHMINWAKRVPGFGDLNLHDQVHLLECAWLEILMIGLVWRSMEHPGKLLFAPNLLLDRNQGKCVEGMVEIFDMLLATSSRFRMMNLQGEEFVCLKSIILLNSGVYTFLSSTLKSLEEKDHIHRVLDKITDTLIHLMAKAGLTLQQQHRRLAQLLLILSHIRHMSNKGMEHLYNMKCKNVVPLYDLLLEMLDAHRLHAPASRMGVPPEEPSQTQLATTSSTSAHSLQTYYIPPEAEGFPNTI

Assay [11] addresses T1, Estrogen receptor (Mus musculus). The assay is described as follows: Percent inhibition of estrone-stimulated uterotrophic effect in mice at 50 ug dose. Format: functional. The method in brief: as §3
Assay [12] shares this target. The assay is described as follows: Percent inhibition of estrone-stimulated uterotrophic effect in mice at 10 ug dose. Format: functional. The method in brief: as §3
For assay [13] the target is unchanged. The assay is described as follows: Percent inhibition of estrone-stimulated uterotrophic effect in mice at 2 ug dose. Format: functional. The method in brief:
as §3

Assay [14] has the same target. The assay is described as follows: Anti-uterotrophic effect in mice as uterine weight(mg) relative to body weight(g) at 10 ug dose. Format: functional. The method in brief: (§4)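 Immature female NMRI mice, 20 days old, groups of six to ten; compound plus standard estrone 0.4 μg in olive oil (100 μL/animal) given sc on three consecutive days. Killed 24 h after last injection; uteri fixed in Bouin solution 2 h, dried at 100 °C for 18 h, weighed. Relative weight = uterine dry weight (mg)/body weight (g) × 100; mean of 6 animals ± SD.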

The target is the same in assay [15]. The assay is described as follows: Anti-uterotrophic effect in mice as uterine weight(mg) relative to body weight(g) at 2 ug dose. Format: functional. Summed up: as §4
For assay [16] the target is unchanged. The assay is described as follows: Anti-uterotrophic effect in mice as uterine weight(mg) relative to body weight(g) at 250 ug dose. Format: functional. Summed up:
as §4

Assay [17] shares this target. The assay is described as follows: Uterotrophic effect in mice as uterine weight(mg) relative to body weight(g) at 10 ug dose. Format: functional, tissue-based. Summed up:
(§5)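 Uterotrophic test: 20-day-old immature female NMRI mice, six to ten per group, received compound alone in olive oil (100 μL/animal) sc on three consecutive days; controls received vehicle. After 24 h, uteri were Bouin-fixed 2 h and dried 18 h at 100 °C. Uterine dry weight (mg)/body weight (g) × 100; mean of 6 ± SD.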

Assay [18] has the same target. The assay is described as follows: Uterotrophic effect in mice as uterine weight(mg) relative to body weight(g) at 2 ug dose. Format: functional, tissue-based. The method in brief: as §5
For assay [19] the target is unchanged. The assay is described as follows: Uterotrophic effect in mice as uterine weight(mg) relative to body weight(g) at 250 ug dose. Format: functional, tissue-based. The method in brief:
as §5

Assay [20] shares this target. The assay is described as follows: Uterotrophic effect in mice as uterine weight(mg) relative to body weight(g) at 50 ug dose. Format: functional, tissue-based. Summed up:
as §5

The target is the same in assay [21]. The assay is described as follows: Anti-uterotrophic effect in mice as uterine weight(mg) relative to body weight(g) at 50 ug dose. Format: functional. Summed up: as §4

As to `CCCC1Cc2cc(OC(C)=O)ccc2-c2c(C=O)c3cc(OC(C)=O)ccc3n21` (stereo not drawn), the relative binding affinity (RBA) in assay [1] is 2.6. Besides, the T/C was 9% in [2]; 106% in [3]; 109% in assay [4]; 43% in [5]; 0% in assay [6]; 86% in [7]. Further, the T/C in [8] was found to be 99%; in assay [9], 9%. In addition, the inhibition in assay [10] amounted to 28%; in assay [11], 26%; in assay [12], 20%; in assay [13], 27%. The Relative uterus weight was found to be 41.1 in [14]; 38.8 in [15]; 38.5 in [16]; 21.1 in assay [17]; 16.9 in assay [18]; 32.9 in [19]. For the same molecule, the Relative uterus weight in [20] is 24.9; in [21], 39.2.

`CCCCC1Cc2cc(OC(C)=O)ccc2-c2c(C=O)c3cc(OC(C)=O)ccc3n21` (stereo not drawn) yielded a relative binding affinity (RBA) in assay [1] of 2.1. For the same molecule, the T/C was found to be 12% in assay [2]; 73% in assay [3]; 116% in assay [4]; 12% in assay [5]; 0% in assay [6]; 12% in assay [7]. Further, the results for the T/C in assay [8] and in assay [9] were 81% and 0%, respectively. Besides, the inhibition in [10] was 50%; in assay [11] it was 18%; in assay [12] it was 17%; in [13], 20%. In addition, the Relative uterus weight in assay [14] is 48.2; in assay [15], 46.7; in assay [16] it was 34.3; in assay [17] it was 18.6; in assay [18], 20.2; in [19] it was 25.5. Further, the Relative uterus weight in assay [20] stood at 9.1; in assay [21], 47.8.

In assay [1], `CCCCCC1Cc2cc(OC(C)=O)ccc2-c2c(C=O)c3cc(OC(C)=O)ccc3n21` (stereo not drawn) gave a relative binding affinity (RBA) of 1.9. Further, the T/C in [2] amounted to 47%; in [3] it was 100%; in assay [4], 105%; in assay [5], 80%; in [6] it was 37%; in assay [7] it was 94%. The figures for the T/C in assay [8] and in assay [9] were 102% and 77%, respectively. In addition, the inhibition in assay [10] came out at 8%; in assay [11], 24%; in [12], 14%; in assay [13], 0%. The Relative uterus weight in [14] stood at 51; in [15] it was 57.3; in assay [16] it was 53.8; in [17], 16; in [18], 17.9; in assay [19], 22.5. Besides, the Relative uterus weight stood at 20.2 in assay [20] and 47.1 in assay [21].

As usually defined, the T/C is the result in the treated group divided by that in the control group, in per cent. In general, inhibition refers to the share of the control response that was lost under treatment. A lower inhibition goes with a weak effect.
